Our source for the inhibition values is PubChem BioAssay AID1040 (The Scripps Research Institute Molecular Screening Center, 2008).

As a reminder, the inhibition is the relative decrease from the control value, in per cent.

About 2,000 (1%) of roughly 200,000 compounds were called active. The sample holds actives, similar compounds and a random draw of the others, so the mix is not that of the screen. Unmarked numbers belong to inactive results.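 How the source made its calls: active means inhibition above the campaign mean inhibition of all tested compounds plus 3 SD (cut at about 20% in these data); inactive means the rest.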

Sequence of Neuropeptide Y receptor type 1 (Homo sapiens) (P25929 whole entry, looked up): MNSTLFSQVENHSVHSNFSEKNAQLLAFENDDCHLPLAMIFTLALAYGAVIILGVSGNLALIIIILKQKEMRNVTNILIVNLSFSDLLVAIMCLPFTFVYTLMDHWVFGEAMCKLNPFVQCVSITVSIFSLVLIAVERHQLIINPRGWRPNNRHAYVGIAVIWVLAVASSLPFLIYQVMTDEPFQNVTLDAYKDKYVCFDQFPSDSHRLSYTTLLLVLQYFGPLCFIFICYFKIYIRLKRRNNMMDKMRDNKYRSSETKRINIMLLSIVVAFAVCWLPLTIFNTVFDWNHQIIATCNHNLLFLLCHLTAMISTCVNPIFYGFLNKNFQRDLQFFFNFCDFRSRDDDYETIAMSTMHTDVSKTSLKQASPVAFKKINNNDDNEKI

For this experiment, the target named is Neuropeptide Y receptor type 1 (Homo sapiens) (UniProt P25929). Nature of the experiment: NPY-Y1 receptor antagonists, primary screen, cell-based (AID 1040).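 Further: 0% = DMSO wells given NPY plus isoproterenol and 100% = isoproterenol alone without NPY.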 To be noted: HEK293-CNG Y1 cells, membrane potential fluorescence; at 3.6 µM; stronger effect = higher value; NPY at EC95, then isoproterenol. The essentials:
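Benchmarks – high control isoproterenol alone, low control NPY with isoproterenol · Material – HEK293 Y1/CNG channel cell line · Times – dye 3 h, compound 60 min room temperature, stimulation 45 min · Probe or stimulus – NPY (25 nM), isoproterenol (1 µM), Ro 20-1724 (25 µM) · Evaluation – % inhibition of NPY effect · Signal – fluorescence, membrane potential probe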
With `CO/N=C/c1cn(-c2ccc(Cl)cc2)nn1`, the inhibition is -3.05%. In the case of `COC(=O)c1ccc(COC(=O)c2c(C)nn(Cc3ccccc3Cl)c2Cl)o1`, the inhibition is 22.2% (active).

Regarding `CCCn1c(C(O)c2cc(OC)ccc2OC)nc2ccccc21` (stereo unspecified), the inhibition is 6.38%. Then `CC(=O)N1CCN(CC(=O)Nc2ccc(SC(F)F)cc2)CC1`, with 4.16%. For the compound `CCCOc1ccc(N/C=C/C(=O)C(C)(C)C)cc1`, the inhibition is -0.02%.

On to `C/C(=N\N)c1c(-c2ccccc2)c2cc(Br)ccc2[nH]c1=O`, for which the inhibition was -0.69%.

On to `Cc1cccc(NC(=S)NCCN(C2CCCCC2)C2CCCC2)c1`, for which the inhibition is 21.2% (active).

With `CC1COc2ccccc2N1C(=O)c1cccnc1Cl` (stereo unspecified), the inhibition was 1.41%. On to `CCC(=O)c1c[nH]c(C(=O)NCC2CCCO2)c1` (stereo unspecified), for which the inhibition was 55.6% (active).

Take `CCOC(=O)CSc1nc2c(c(=O)n(C)c(=O)n2C)n1Cc1ccccc1F`: the inhibition is 1.86%.

For `C=C(C)Cn1c(SCC(=O)NCc2ccco2)nc2sc3c(c2c1=O)CCC3`, the inhibition was 8.57%. With `CCOC(=O)C1CCN(CCC(=O)Nc2cccc(C)c2)CC1` the figure was -5.31%; with `N#C/C(=C\c1ccc(-c2cccc([N+](=O)[O-])c2)o1)C(=O)NCCN1CCOCC1`, 0.61%. With `NC(N)=N/N=C/c1ccc(Cl)c([N+](=O)[O-])c1`, the inhibition is 3.89%. For the compound `Cc1ccc(S(=O)(=O)NC(C(=O)N2CCOCCOCCOCCOCC2)c2ccccc2)cc1` (stereo unspecified), the inhibition was 5.72%. For `CN1CCN(c2ccc(NC(=O)c3ccc4c(c3)OCCO4)cc2Cl)CC1`, the inhibition was 12%. `O=C(CN1C(=O)NC2(CCCC2)C1=O)NCC1CCCO1` (stereo unspecified): the inhibition is -1.75%. As for `O=C(c1cc(-c2ccc(O)cc2)on1)N1CCCc2ccccc21`, the inhibition is 25.5% (active).

As for `CC(Oc1ccc(Cl)cc1)C(=O)OCC(=O)Nc1ncc(Cl)cc1Cl` (stereo unspecified), the inhibition is 2.64%. For `Nc1nonc1-c1nc2ccccc2n1Cc1ccc(F)cc1`, the inhibition was 33.9% (active). With `CN1CCN(CCCCOc2ccccc2-c2ccccc2)CC1`, the inhibition is 12.9%. Regarding `O=S(=O)(O)c1nc2ccccc2n1Cc1ccc(Cl)cc1`, the inhibition was 21.2% (active).

In the case of `COc1ccc2nc(Nc3nc4ccc(NC(C)=O)cc4s3)sc2c1`, the inhibition is -4.47%. With `Cc1cccc2cc(CN(Cc3cccs3)C(c3nnnn3C3CCCC3)C(C)C)c(=O)[nH]c12` (stereo unspecified) the figure was 14.5%; with `O=C(Nn1c(SCc2ccc([N+](=O)[O-])cc2)nc2ccccc2c1=O)c1ccc(F)cc1`, 3.79%. `CC(C)(C)NCc1cc(Br)ccc1OC1CCCC1`: the inhibition is 37.7% (active). Turning to `O=[N+]([O-])c1cccc(C2=NCCS2)c1`, the inhibition was 2.43%. Take `COc1cc(NC(=S)N2CCCC(C)C2)cc(OC)c1OC` (stereo unspecified): the inhibition was -1.31%. In the case of `Cc1c(/C=N\NC(=O)c2cc3ccccc3o2)c2ccccc2n1C`, the inhibition is 8.68%. As for `c1ccc(Nc2nc(N3CCOCC3)c3ccccc3n2)cc1`, the inhibition is 3.28%. In the case of `COCCNC(=O)COc1ccc(C)c(C)c1`, the inhibition was -3.6%. For the compound `CCOC(=O)C1CCCN(C(=O)c2cccc(S(=O)(=O)N3CCOCC3)c2)C1` (stereo unspecified), the inhibition is -0.08%. For the compound `CCOC(=O)N1CCN(C(=O)c2cnc3n(c2=O)CCS3)CC1`, the inhibition was -1.03%. With `Oc1ccc(-c2[nH]ncc2-c2nc3ccccc3s2)c(O)c1` the figure was 62.6% (active); with `COc1ccc(-n2cnc3cc(NCc4ccco4)ccc32)cc1`, -4.2%; with `COCCCNC(=S)N1CCCC(c2nc3cc(C)c(C)cc3[nH]2)C1` (stereo unspecified), -0.11%.

With `Cc1ccc2cc(CN(c3ccc(C)c(C)c3)S(C)(=O)=O)c(=O)[nH]c2c1`, the inhibition is -0.43%. With `COc1ccc(OC)c(CNC(=O)C2CCCN(c3nc4ccccc4o3)C2)c1` (stereo unspecified) the figure was 7.8%; with `O=C(CC(Cc1ccccc1)C(=O)O)NCCc1ccc2c(c1)OCO2` (stereo unspecified), 8.49%. As to `Cc1ccc(S(=O)(=O)N(C)CC(=O)OCC(=O)N2CC(=O)Nc3ccccc32)cc1`, the inhibition is 1.33%. On to `CC1CCc2c(sc3nc4n(c(=O)c23)CCS4)C1` (stereo unspecified), for which the inhibition is -3.28%. With `CCO[C@H]1OC(C(=O)O)=C[C@@H](C2CCCCC2)[C@@H]1CCCO` the figure was -4.69%; with `COc1ccc(-c2[nH]ncc2/C=N/NC(=O)c2cc(Br)ccc2O)c(OC)c1`, 4.29%. As to `Cn1c(=O)c2c(ncn2CCc2ccccc2)n(C)c1=O`, the inhibition is -0.86%. On to `CCOC(=O)c1cccnc1NC(=O)c1ccncc1`, for which the inhibition was -1.05%.

For the compound `O=C(O)c1ccc(/C=N/NC(=S)NCc2ccccc2)cc1`, the inhibition is 4.72%. `CC1CC1C(=O)OCC(=O)c1c(N)n(C)c(=O)n(C)c1=O` (stereo unspecified): the inhibition is 0.59%. Then `COc1ccccc1OCc1ccc(C(=O)N2CCN(C)CC2)o1`, with 6.16%. For the compound `O=C(NCc1ccncc1)NC12CC3CC(CC(C3)C1)C2`, the inhibition was -6.14%. Regarding `CN(C)S(=O)(=O)c1cc(NC(=O)CN2C(=O)NC3(CCCc4ccccc43)C2=O)ccc1Cl` (stereo unspecified), the inhibition is -4.16%.

For the compound `O=C(Nc1nc2ccc([N+](=O)[O-])cc2s1)c1ccc(S(=O)(=O)N2CCCc3ccccc32)cc1`, the inhibition was -0.71%.

Consider `CCSC1=NCCN1S(=O)(=O)c1ccc(F)cc1`, for which the inhibition was -1.87%.

With `Cc1ccc(C(=O)NCC(=O)O)s1`, the inhibition is -2.04%.

For `COCCNC(=O)c1onc(CSc2cccc(C)c2)c1C(=O)O`, the inhibition was 9.11%. For the compound `Cc1cnc(C(=O)OCC(=O)NCCCc2ccccc2)cn1`, the inhibition is 2.73%.

For `CCC(c1nnnn1C1CCCC1)N(Cc1cccs1)Cc1cc2cccc(C)c2[nH]c1=O` (stereo unspecified), the inhibition was 20.4% (active). As to `COC(=O)COc1cccc2c(=O)n(CC(=O)NCCc3ccc(OC)c(OC)c3)ccc12`, the inhibition was -1.97%. With `NC(N)=N/N=C/c1ccc(OCc2ccc(Cl)cc2Cl)cc1` the figure was 22.1% (active); with `CCCn1nc(C(=O)N2CCCc3ccccc32)c2ccccc2c1=O`, 3.23%. `Cc1ccc(S(=O)(=O)/N=C(\N)c2ccc(F)cc2)cc1`: the inhibition was -5.62%. With `CC(Oc1ccccc1F)C(=O)NN` (stereo unspecified) the figure was 2.86%; with `COc1ccc(C(C[N+](=O)[O-])n2nc(C)cc2C)cc1` (stereo unspecified), -2.49%. Consider `O=C(Nc1ccccc1Cl)/C(Cl)=C(\Cl)S(=O)c1ccccc1` (stereo unspecified), for which the inhibition was 27.5% (active).

Regarding `O=C(COc1nc2ccccc2nc1N1CCOCC1)NCC(F)(F)F`, the inhibition was 3.34%. With `Cn1c(-c2ccccc2)c[n+]2c1CCCCC2` the figure was 6%; with `CCN1CCN(CCNC(=O)c2ccc(/C=C3/Sc4ccccc4N(Cc4cccc(C)c4)C3=O)cc2)CC1`, 23.1% (active).

Turning to `CCC(C)[C@@H](C(=O)N1CCNCC1)n1cc(CCCCN)nn1` (stereo partly specified), the inhibition was 1.85%.

As for `CCCCOC(=O)Nc1sc2nc(C)cc(C)c2c1-n1cccc1`, the inhibition was 2.5%. As to `CC(=O)N(CC1CCCO1)C1(C(=O)NC2CCCC2)CCCCC1` (stereo unspecified), the inhibition was 1.44%. With `Cc1cc(SCC(=O)c2ccccc2)nc(SCC(=O)c2ccccc2)n1`, the inhibition is 18.3%. In the case of `COc1ccc(C(c2nnnn2C2CCCCC2)N2CCN(c3ccccc3F)CC2)cc1` (stereo unspecified), the inhibition is 23.3% (active). `O=C(NCCCN1CCOCC1)c1ccccc1NS(=O)(=O)c1ccc(Br)cc1`: the inhibition is 11.9%.

On to `Cc1ncc([N+](=O)[O-])n1CCOC(=O)c1ccc(Br)cc1`, for which the inhibition was -0.91%. `COc1ccc(-c2cc(C(=O)n3cnc4ccccc43)c3ccccc3n2)cc1`: the inhibition is 26.2% (active). Then `N#Cc1c(N)nc2c3c(sc(=N)c2c1N)NC(=O)CC3c1ccccc1Cl` (stereo unspecified), with 1.18%. In the case of `CN1CCNC(=O)C1CC(=O)NCCC1=CCCCC1` (stereo unspecified), the inhibition was 1.21%.

`Cc1ccccc1NC(=O)Cn1c(=O)n(CC2CCCO2)c(=O)c2ccccc21` (stereo unspecified): the inhibition was 0.4%. With `Cc1ccsc1C(=O)N/N=C/c1ccc([N+](=O)[O-])cc1`, the inhibition is 2.54%. Regarding `CCc1ccccc1NC(=O)CN(C)C(=O)COc1ccc(C)nc1[N+](=O)[O-]`, the inhibition is -0.59%. For the compound `N=c1c2c(-c3ccccc3)c(-c3ccccc3)oc2ncn1Cc1ccco1`, the inhibition is 25.5% (active). In the case of `OC(COCCC12CC3CC(CC(C3)C1)C2)CN1CCCCC1` (stereo unspecified), the inhibition is 26.9% (active). With `COC(=O)C1C(=O)NCC1c1ccc(C)cc1` (stereo unspecified), the inhibition is -2.75%. With `Cc1ccc(C(=O)N/C(=C/c2ccc(-c3cccc([N+](=O)[O-])c3)o2)C(=O)NCCCN(C)C)cc1`, the inhibition is 27.8% (active).

For `Cc1cc(C)c(OCCN2CC(C)OC(C)C2)c(Br)c1` (stereo unspecified), the inhibition is 9.03%. Then `CCC/C=C(\CCC)C(NC(=O)Cc1ccccc1)c1ccc(C(=O)OC)cc1` (stereo unspecified), with 26.8% (active); and `Cc1nc(-c2ccccc2)sc1C(=O)/C=C/N(C)C`, with 6.13%. With `CCOc1ccc(CCNC(=O)C2=C(C)C(=O)OC23CCC(C)CC3)cc1OCC` (stereo unspecified), the inhibition was 8.46%. Regarding `Fc1ccc(-c2nnc(CSc3nnc(-c4ccc5c(c4)OCO5)o3)o2)cc1`, the inhibition is 29.9% (active). For the compound `COC(=O)C1=C(C)N(c2ccc(C)cc2)/C(=C/c2ccc(O)cc2)C1=O`, the inhibition is 2.2%. As to `O=C(O)CCCCOn1ccnc1`, the inhibition is 4.94%. With `CC1CCN(S(=O)(=O)c2ccc3ncn(CC(=O)N(C)C4CCCCC4)c(=O)c3c2)CC1`, the inhibition was 4.79%. Turning to `CCC(=O)Nc1sc(C(=O)Nc2ccccc2)c(C)c1C(=O)OC`, the inhibition was 7.74%. Then `O=C(Nc1ccccc1N1CCN(c2ccccc2)CC1)c1cccc(F)c1`, with 44.1% (active); and `Cc1nc2cc(NC(=O)NC3CC3)ccc2n1C`, with -0.07%. Consider `COc1ccc(-c2[nH]nc(-c3ccccc3)c2-c2nc3ccccc3[nH]2)cc1`, for which the inhibition was 20.3% (active).

Turning to `CS(=O)(=O)n1nc(-c2ccccc2)nc1NCc1ccco1`, the inhibition is -0.86%.
